Source: ChEMBL document CHEMBL2434910, “Investigation of 3-aryl-pyrimido[5,4-e][1,2,4]triazine-5,7-diones as small molecule antagonists of β-catenin/TCF transcription” (Bioorg Med Chem Lett, 2013)
Calls of active or inactive are those of the source. No cut-off for these calls is given here.

How the values were obtained:
[1] = Antagonist activity at Beta-catenin/TCF in rat IEC-6 cells assessed as inhibition of Wnt-3a-induced axin2 expression preincubated for 6 hrs followed by Wnt-3a induction measured after 12 hrs by qPCR analysis; format: cell-based
How it was run: (§1)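 IEC-6 rat intestinal epithelial cells given compound at a range of concentrations for 6 h, then recombinant mouse Wnt-3a (50 ng/mL) added for 12 h. Target transcript quantified by qPCR with gene-specific primers, normalised to U6. The Wnt-3a-stimulated level with no compound is set to 100%. IC50 taken from concentration-response; mean ± SEM reported where available.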

[2] = Antagonist activity at Beta-catenin/TCF in rat IEC-6 cells assessed as inhibition of Wnt-3a-induced lgr5 expression preincubated for 6 hrs followed by Wnt-3a induction measured after 12 hrs by qPCR analysis; format: cell-based; how it was run: as §1
[3] = system: IEC-6; test: Antagonist activity at Beta-catenin/TCF in rat IEC-6 cells assessed as inhibition of Wnt-3a-induced lgr5 expression up to 0.7 uM preincubated for 6 hrs followed by Wnt-3a induction measured after 12 hrs by qPCR analysis; format: cell-based; how it was run: as §1
[4] = system: IEC-6; test: Antagonist activity at Beta-catenin/TCF in rat IEC-6 cells assessed as inhibition of Wnt-3a-induced axin2 expression up to 0.7 uM preincubated for 6 hrs followed by Wnt-3a induction measured after 12 hrs by qPCR analysis; format: cell-based; how it was run: as §1
[5] = system: IEC-6; test: Antagonist activity at Beta-catenin/TCF in rat IEC-6 cells assessed as inhibition of Wnt-3a-induced axin2 expression up to 179 uM preincubated for 6 hrs followed by Wnt-3a induction measured after 12 hrs by qPCR analysis; format: cell-based; how it was run: as §1
[6] = Metabolic stability in mouse liver microsomes assessed as compound remaining at 1 uM after 10 mins by LC-MS analysis; format: ADME, Microsome; conditions: read-out: Stability
How it was run: (§2)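 Compound (1 μM) incubated at 37°C with mouse liver microsomes to assess metabolic stability.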

[7] = Metabolic stability in mouse liver microsomes assessed as compound remaining at 1 uM after 60 mins by LC-MS analysis; format: ADME, Microsome; conditions: read-out: Stability; how it was run: as §2
[8] = system: Liver; test: Metabolic stability in mouse liver microsomes assessed as compound remaining at 1 uM after 3 mins by LC-MS analysis; format: ADME, Microsome; conditions: 0.05 h; how it was run: as §2
[9] = system: Liver; test: Metabolic stability in mouse liver microsomes assessed as half life at 1 uM after 1 to 60 mins by LC-MS analysis; format: ADME, Microsome; how it was run: as §2
[10] = Metabolic stability in mouse liver microsomes assessed as compound remaining at 1 uM after 30 mins by LC-MS analysis; format: ADME, Microsome; conditions: read-out: Stability; how it was run: as §2
[11] = system: IEC-6; test: Antagonist activity at Beta-catenin/TCF in rat IEC-6 cells assessed as inhibition of Wnt-3a-induced lgr5 expression up to 69 uM preincubated for 6 hrs followed by Wnt-3a induction measured after 12 hrs by qPCR analysis; format: cell-based; how it was run: as §1
[12] = system: IEC-6; test: Antagonist activity at Beta-catenin/TCF in rat IEC-6 cells assessed as inhibition of Wnt-3a-induced axin2 expression up to 69 uM preincubated for 6 hrs followed by Wnt-3a induction measured after 12 hrs by qPCR analysis; format: cell-based; how it was run: as §1
[13] = system: IEC-6; test: Antagonist activity at Beta-catenin/TCF in rat IEC-6 cells assessed as inhibition of Wnt-3a-induced lgr5 expression up to 1.2 uM preincubated for 6 hrs followed by Wnt-3a induction measured after 12 hrs by qPCR analysis; format: cell-based; how it was run: as §1
[14] = system: IEC-6; test: Antagonist activity at Beta-catenin/TCF in rat IEC-6 cells assessed as inhibition of Wnt-3a-induced axin2 expression up to 1.2 uM preincubated for 6 hrs followed by Wnt-3a induction measured after 12 hrs by qPCR analysis; format: cell-based; how it was run: as §1
[15] = system: SW480; test: Downregulation of axin2 protein level in human SW480 cells after 20 hrs by Western blotting analysis; format: functional, cell-based
[16] = system: DLD-1; test: Downregulation of cyclin D1 protein level in human DLD1 cells at 3 to 10 uM after 20 hrs by Western blotting analysis; format: functional, cell-based
How it was run: (§3)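 DLD-1 colorectal cancer cells treated with compound for 20 h in the dark. β-Catenin (free and total pools) and cyclin D1 protein levels assessed by Western blot.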

[17] = system: RKO; test: Antiproliferative activity against human RKO cells assessed as inhibition of colony formation at 1 to 3 uM after 2 weeks by crystal violet staining-based assay; format: functional, cell-based
How it was run: (§4)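 Colony formation assay. DLD-1 (bi-allelic APC mutation) and RKO (no β-catenin dysregulation) colon cancer cells seeded in medium with 10% serum containing compound. Surviving colonies visualised and counted two weeks after plating. Two independent experiments per concentration, each in triplicate. Compound incubations carried out in the dark.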

[18] = system: DLD-1; test: Antiproliferative activity against human DLD1 cells assessed as inhibition of colony formation at 1 to 3 uM after 2 weeks by crystal violet staining-based assay; format: functional, cell-based; how it was run: as §4
[19] = Downregulation of free beta-catenin protein level in HEK293T cells at 1 to 10 uM after 3 hrs by Western blotting analysis in presence of GSK3-beta antagonist SB216763; format: functional, cell-based; conditions: Homo sapiens, HEK-293T
How it was run: (§5)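 HEK293T cells treated with 5 μM SB216763 (GSK3β antagonist) together with various concentrations of compound, in the dark. Free and total β-catenin protein assessed by Western blot.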

[20] = Downregulation of free beta-catenin protein level in HEK293T cells after 3 hrs by Western blotting analysis in presence of dominant negative beta-TrCP; format: functional, cell-based; conditions: Homo sapiens; HEK-293T
[21] = system: SW480; test: Downregulation of free beta-catenin protein level in human SW480 cells at 3 to 10 uM after 20 hrs by Western blotting analysis; format: functional, cell-based
[22] = system: DLD-1; test: Downregulation of total beta-catenin protein level in human DLD1 cells at 3 to 10 uM after 20 hrs by Western blotting analysis; format: functional, cell-based; how it was run: as §3
[23] = system: HEK-293T; test: Effect on total beta-catenin protein level in HEK293T cells at 1 to 10 uM after 3 hrs by Western blotting analysis in presence of GSK3-beta antagonist SB216763; format: functional, cell-based; conditions: Homo sapiens; how it was run: as §5
[24] = system: SW480; test: Downregulation of total beta-catenin protein level in human SW480 cells at 3 to 10 uM after 20 hrs by Western blotting analysis; format: functional, cell-based
[25] = system: DLD-1; test: Downregulation of free beta-catenin protein level in human DLD1 cells at 3 to 10 uM after 20 hrs by Western blotting analysis; format: functional, cell-based; how it was run: as §3
[26] = Downregulation of free beta-catenin protein level in HEK293T cells after 3 hrs by Western blotting analysis in presence of GSK3-beta antagonist SB216763 and proteasome inhibitor MG-132; format: functional, cell-based; conditions: Homo sapiens; HEK-293T
[27] = system: DLD-1; test: Antiproliferative activity against human DLD1 cells assessed as inhibition of colony formation at 0.3 to 0.5 uM after 2 weeks by crystal violet staining-based assay; format: functional, cell-based
How it was run: (§6)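 Cells seeded in medium with 10% serum containing the test compound, kept in the dark; surviving colonies counted two weeks after plating. Colony counts are from two independent experiments at each concentration, each run in triplicate.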

[28] = system: RKO; test: Antiproliferative activity against human RKO cells assessed as inhibition of colony formation at 0.3 to 0.5 uM after 2 weeks by crystal violet staining-based assay; format: functional, cell-based; how it was run: as §6

In the case of COc1c(C[C@@H](C)OC(=O)Oc2ccc(O)cc2)c2c3c(C[C@@H](C)OC(=O)c4ccccc4)c(OC)c(=O)c4c(O)cc(OC)c(c5c(OC)cc(O)c(c1=O)c52)c43 [CALPHOSTIN C], the IC50 [1] is reported as 550 nM and the IC50 [2] is reported as 390 nM.

With CCN(CC)CCOc1ccc(-c2nc3c(=O)n(C)c(=O)nc-3n(C)n2)cc1 the inhibition [3] was “inactive” and the inhibition [4] was “inactive”.

In the case of CCN(CC)CCOc1ccc(-c2nnc3c(n2)c(=O)n(C)c(=O)n3-c2ccccc2)cc1, the inhibition [5] is reported as “Active” and the IC50 [2] is reported as 165000 nM.

Work on CCN(CC)CCOc1ccc(-c2nc3c(=O)n(C)c(=O)nc-3n(-c3ccccc3)n2)cc1 yielded a remaining at 10 min, 1 µM [6] of 92.2%, a remaining at 1 h, 1 µM [7] of 31.8% and a Stability [8] of 110%. It also gave a t1/2 [9] of 34.7 min, an IC50 [1] of 300 nM and a remaining at 0.5 h, 1 µM [10] of 70.7%. It also gave an IC50 [2] of 260 nM.

For CCN(CC)CCOc1ccc(-c2nnc3c(n2)c(=O)n(C)c(=O)n3C)cc1, the inhibition [11] was “inactive” and the inhibition [12] was “inactive”.

With COc1ccc(-c2nc3c(=O)n(C)c(=O)nc-3n(CCO)n2)cc1 the inhibition [13] was “inactive” and the inhibition [14] was “inactive”.

In the case of Cn1nc(-c2ccc(Cl)cc2)nc2c(=O)n(C)c(=O)nc1-2, the Activity [15] is reported as “Dose-dependent effect”, the Activity [16] is reported as “Active” and the inhibition [17] is reported as “Active”. The inhibition [18] was “Active”, the Activity [19] was “Active” and the IC50 [1] was 1770 nM. The Activity [20] was “Active”, the Activity [21] was “Active” and the Activity [22] was “Active”. For the same molecule, the IC50 [2] was 1530 nM, the Activity [23] was “inactive” and the Activity [24] was “Active”. For the same molecule, the Activity [25] was “Active” and the Activity [26] was “inactive”.

With Cn1ncnc2c(=O)n(C)c(=O)nc1-2 the inhibition [27] was “Active”, the inhibition [28] was “Active” and the IC50 [1] was 330 nM. It also gave an IC50 [2] of 290 nM.

For Oc1nc(-c2ccc(C(F)(F)F)cc2)nc2c1CSCC2, the IC50 [1] was 640 nM and the IC50 [2] was 2900 nM.

COc1ccc(-c2nc3c(=O)n(C)c(=O)nc-3n(-c3ccccc3)n2)cc1 showed an IC50 [1] of 2670 nM and an IC50 [2] of 2100 nM.

For COc1ccc(-c2nc3c(=O)n(C)c(=O)nc-3n(C)n2)cc1, the Activity [16] was “Active”, the IC50 [1] was 2670 nM and the Activity [22] was “Active”. For the same molecule, the IC50 [2] was 1530 nM.
